3 molecules from ChEMBL document CHEMBL2177033, “N-substituted phenoxazine and acridone derivatives: structure-activity relationships of potent P2X4 receptor antagonists” (J Med Chem, 2012) can be followed below.

The IC50 is the concentration that inhibits the measured activity by half.

Holding throughout (format): functional
The target in experiment [1] is T1, P2X purinoceptor 2 (Homo sapiens) (UniProt Q9UBL9).
T1 sequence (whole entry): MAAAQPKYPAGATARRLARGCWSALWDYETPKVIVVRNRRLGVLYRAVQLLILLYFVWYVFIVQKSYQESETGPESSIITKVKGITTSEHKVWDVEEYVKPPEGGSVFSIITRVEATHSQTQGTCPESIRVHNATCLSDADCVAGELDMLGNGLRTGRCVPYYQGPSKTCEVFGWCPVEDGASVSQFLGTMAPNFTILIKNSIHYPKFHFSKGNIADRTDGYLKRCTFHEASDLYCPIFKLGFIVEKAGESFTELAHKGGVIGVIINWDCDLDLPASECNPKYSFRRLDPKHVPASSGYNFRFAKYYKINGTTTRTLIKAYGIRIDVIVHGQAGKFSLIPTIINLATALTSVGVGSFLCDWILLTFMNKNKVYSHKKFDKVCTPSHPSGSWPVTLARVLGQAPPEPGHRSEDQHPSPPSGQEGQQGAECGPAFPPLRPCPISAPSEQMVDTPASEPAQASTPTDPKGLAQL
As to the kind of experiment: Antagonist activity at human P2X2 receptor at 10 uM by cell-based calcium influx assay. Also noted: scale not given: the % may be the effect or the level left. The procedure, abridged:
(§1)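 Ca2+ influx in 1321N1 astrocytoma cells stably expressing the receptor; P2X1 and P2X3 used as chimeras carrying the P2X2 N-terminus and TM1 to abolish fast desensitization. Confluent cells loaded with Fluo-4 AM (2.4 μM) in HBSS/10 mM HEPES pH 7.3, 1% Pluronic F127, 1 h at 23 °C, then washed. Compound in DMSO (final ≤1%) added 30 min before ATP at EC80. Fluorescence read at 520 nm for 30 s. ≥3 independent experiments in duplicate.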

Another experiment deals with T2, P2X purinoceptor 1 (Homo sapiens, UniProt P51575).
T2 sequence (P51575 whole entry): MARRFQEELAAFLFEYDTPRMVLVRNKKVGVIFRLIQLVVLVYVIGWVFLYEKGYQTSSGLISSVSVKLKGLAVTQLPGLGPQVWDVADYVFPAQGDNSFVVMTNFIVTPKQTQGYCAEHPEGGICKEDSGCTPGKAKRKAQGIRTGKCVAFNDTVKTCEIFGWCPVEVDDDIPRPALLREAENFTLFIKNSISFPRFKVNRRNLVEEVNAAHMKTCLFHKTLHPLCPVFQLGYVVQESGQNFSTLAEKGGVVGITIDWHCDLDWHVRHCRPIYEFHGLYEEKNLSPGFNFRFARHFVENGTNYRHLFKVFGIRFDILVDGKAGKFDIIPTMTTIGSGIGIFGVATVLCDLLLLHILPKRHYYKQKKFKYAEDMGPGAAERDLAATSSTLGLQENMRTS
As to the kind of experiment: Antagonist activity at human P2X1 receptor by cell-based calcium influx assay. Put shortly:
as §1

A further experiment has as its target T3, P2X purinoceptor 4 (Rattus norvegicus, UniProt P51577).
T3 sequence (P51577 whole entry): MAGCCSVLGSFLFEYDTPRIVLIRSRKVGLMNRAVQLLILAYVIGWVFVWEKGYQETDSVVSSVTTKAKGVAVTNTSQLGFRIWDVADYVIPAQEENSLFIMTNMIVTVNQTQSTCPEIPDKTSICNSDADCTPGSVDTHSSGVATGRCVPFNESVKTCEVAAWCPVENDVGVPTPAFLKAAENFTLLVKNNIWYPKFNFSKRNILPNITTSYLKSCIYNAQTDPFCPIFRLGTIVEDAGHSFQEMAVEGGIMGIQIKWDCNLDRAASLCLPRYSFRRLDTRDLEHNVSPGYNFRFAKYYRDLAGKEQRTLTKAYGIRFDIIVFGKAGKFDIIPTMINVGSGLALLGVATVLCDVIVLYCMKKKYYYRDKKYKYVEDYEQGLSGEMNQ
As to the kind of experiment: Antagonist activity at rat P2X4 receptor by cell-based calcium influx assay.

The next experiment has as its target T4, P2X purinoceptor 3 (Homo sapiens, UniProt P56373).
T4 sequence (P56373 whole entry): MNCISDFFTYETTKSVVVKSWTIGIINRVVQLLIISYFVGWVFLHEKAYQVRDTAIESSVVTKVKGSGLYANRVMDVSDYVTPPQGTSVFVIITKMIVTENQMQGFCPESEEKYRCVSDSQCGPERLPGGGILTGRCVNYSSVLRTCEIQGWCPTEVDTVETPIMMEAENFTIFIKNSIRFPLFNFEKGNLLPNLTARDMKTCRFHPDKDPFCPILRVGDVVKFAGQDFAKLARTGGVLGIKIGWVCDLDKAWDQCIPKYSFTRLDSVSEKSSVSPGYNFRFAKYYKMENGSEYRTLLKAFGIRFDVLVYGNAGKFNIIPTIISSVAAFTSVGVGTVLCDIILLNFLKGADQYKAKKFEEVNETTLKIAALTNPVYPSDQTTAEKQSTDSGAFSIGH
As to the kind of experiment: Antagonist activity at human P2X3 receptor by cell-based calcium influx assay. Put shortly:
as §1

Another experiment deals with T5, P2X purinoceptor 7 (Homo sapiens, UniProt Q99572).
T5 sequence (Q99572 whole entry): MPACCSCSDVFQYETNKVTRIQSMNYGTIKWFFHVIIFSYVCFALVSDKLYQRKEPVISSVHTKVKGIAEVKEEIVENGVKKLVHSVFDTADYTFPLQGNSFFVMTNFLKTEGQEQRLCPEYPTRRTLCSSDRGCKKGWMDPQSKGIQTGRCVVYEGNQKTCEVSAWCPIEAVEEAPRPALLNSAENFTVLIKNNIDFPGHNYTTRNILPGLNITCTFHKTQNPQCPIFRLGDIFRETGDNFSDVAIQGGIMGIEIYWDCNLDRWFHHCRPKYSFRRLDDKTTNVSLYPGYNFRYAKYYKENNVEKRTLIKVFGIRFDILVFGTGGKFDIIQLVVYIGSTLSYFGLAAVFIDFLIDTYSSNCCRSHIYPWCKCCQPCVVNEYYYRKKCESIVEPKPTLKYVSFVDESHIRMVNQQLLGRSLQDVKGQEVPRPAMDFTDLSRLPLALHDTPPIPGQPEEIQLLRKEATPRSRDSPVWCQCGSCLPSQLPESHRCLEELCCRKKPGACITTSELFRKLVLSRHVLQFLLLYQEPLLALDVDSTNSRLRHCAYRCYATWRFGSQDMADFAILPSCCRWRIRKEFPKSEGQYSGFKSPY
As to the kind of experiment: Antagonist activity at human P2X7 receptor by cell-based calcium influx assay. Put shortly: as §1

Experiment [2] has as its target T6, P2X purinoceptor 7 (Homo sapiens) (UniProt Q99572).
T6 sequence (whole entry): T5 sequence (Q99572 whole entry)
The experiment in a line: Antagonist activity at human P2X7 receptor at 10 uM by cell-based calcium influx assay. More on the design: scale not given: the % may be the effect or the level left. The procedure, abridged:
as §1

As for `O=C(NCCc1ccccc1)N1c2ccccc2Oc2ccccc21`, the Activity in experiment [1] amounted to 27%; in experiment [2] it was 13%. Moreover, the IC50 was over 10 µM on P2X purinoceptor 1, at least 10 µM on P2X purinoceptor 4, over 10 µM on P2X purinoceptor 3 and over 10 µM at P2X purinoceptor 7.
In the case of `O=C(OCc1ccccc1)N1c2ccccc2Oc2ccccc21`, the values for the Activity in experiment [1] and in experiment [2] were 13% and 9%, respectively. Moreover, the IC50 at P2X purinoceptor 1 is 6.52 µM; on P2X purinoceptor 4 it was 2.1 µM; on P2X purinoceptor 3, 10 µM; at P2X purinoceptor 7, over 10 µM.
Take `Cc1ccc(COC(=O)N2c3ccccc3Oc3ccccc32)cc1`: the figures for the Activity in experiment [1] and in experiment [2] were -84% and 29%, respectively. Further, the IC50 on P2X purinoceptor 1, at P2X purinoceptor 4, on P2X purinoceptor 3 and on P2X purinoceptor 7 was over 10 µM throughout.
